ChEMBL document CHEMBL1133773, “Characterization of a novel analogue of 1alpha,25(OH)(2)-vitamin D(3) with two side chains: interaction with its nuclear receptor and cellular actions” (2000)
The source made the active and inactive calls.

What was measured:
[1] = molecular target: T1, Vitamin D-binding protein (Homo sapiens) (UniProt P02774); test: Percentage binding to Human Vitamin D binding protein, relative competitive index (RCI)
T1 sequence (whole entry): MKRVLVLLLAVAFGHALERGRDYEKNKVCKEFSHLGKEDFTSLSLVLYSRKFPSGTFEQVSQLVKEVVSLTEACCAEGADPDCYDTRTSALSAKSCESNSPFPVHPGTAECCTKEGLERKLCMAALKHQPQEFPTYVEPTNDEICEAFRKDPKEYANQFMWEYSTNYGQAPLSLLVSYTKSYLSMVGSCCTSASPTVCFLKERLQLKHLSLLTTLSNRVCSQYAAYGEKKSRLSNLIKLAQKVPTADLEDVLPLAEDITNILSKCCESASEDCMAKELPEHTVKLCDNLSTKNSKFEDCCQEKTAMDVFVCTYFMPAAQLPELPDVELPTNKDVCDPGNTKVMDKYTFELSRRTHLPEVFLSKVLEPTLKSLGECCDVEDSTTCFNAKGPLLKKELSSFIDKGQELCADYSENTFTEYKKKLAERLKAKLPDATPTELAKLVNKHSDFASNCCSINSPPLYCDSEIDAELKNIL
Outline: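 Steroid competition assay with human DBP: increasing unlabeled ligand or 125D standard incubated 4 h at 4 °C with a fixed concentration of [³H]125D. Bound and free ligand separated by charcoal-dextran. RCI calculated relative to 125D, which is set at 100%.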

[2] = Effective dose for Protease sensitivity; assay type: functional
Outline: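 In vitro translated VDR labeled with [³⁵S]methionine, incubated 20 min at room temperature with ligand (10^-7–10^-11 M), then trypsin digestion 20 min; products resolved on 14% SDS-PAGE and autoradiographed. ED50 is the ligand concentration giving 50% of the maximal level of the major trypsin-resistant fragment. Trypsin level is given as both 15 and 20 µg/mL in the text.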

[3] = tested on: LNCaP; test: Inhibition of colony formation assays on LNCaP cells; (NR: not reached at <= 10e -6M); assay type: functional, cell-based; conditions: Homo sapiens
Outline: (§1)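 Soft agar clonal assay in six-well dishes with two layers: compound mixed into the 0.5% agar under layer, cells (1 × 10³/plate) in the 0.3% agar upper layer. Incubated 12 days at 37 °C in humidified 5% CO2. Colonies expressed as percent of untreated control plates. Triplicate plates per point, each experiment done at least three times; ED50 taken from dose-response curves.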

[4] = tested on: HL-60; test: Inhibition of colony formation assays on HL-60 cells; assay type: functional; conditions: Homo sapiens, read-out: ED50 (the source's name)
[5] = tested on: LNCaP; test: Inhibition of colony formation assays on LNCaP cells; assay type: functional; conditions: Homo sapiens, read-out: ED50 (the source's name); outline: as §1
[6] = Effective dose for transcriptional activation in ROS 17/2.8 osteosarcoma cells; assay type: functional; conditions: Rattus norvegicus; read-out: ED50 (the source's name)
[7] = tested on: MCF7; test: Inhibition of colony formation assays on MCF-7 cells; assay type: functional; conditions: Homo sapiens, read-out: ED50 (the source's name); outline: as §1
[8] = molecular target: T2, Vitamin D3 receptor (Gallus gallus) (UniProt O42392); test: Percentage binding to chick intestinal vitamin D3 receptor, relative competitive index (RCI)
T2 sequence (whole entry): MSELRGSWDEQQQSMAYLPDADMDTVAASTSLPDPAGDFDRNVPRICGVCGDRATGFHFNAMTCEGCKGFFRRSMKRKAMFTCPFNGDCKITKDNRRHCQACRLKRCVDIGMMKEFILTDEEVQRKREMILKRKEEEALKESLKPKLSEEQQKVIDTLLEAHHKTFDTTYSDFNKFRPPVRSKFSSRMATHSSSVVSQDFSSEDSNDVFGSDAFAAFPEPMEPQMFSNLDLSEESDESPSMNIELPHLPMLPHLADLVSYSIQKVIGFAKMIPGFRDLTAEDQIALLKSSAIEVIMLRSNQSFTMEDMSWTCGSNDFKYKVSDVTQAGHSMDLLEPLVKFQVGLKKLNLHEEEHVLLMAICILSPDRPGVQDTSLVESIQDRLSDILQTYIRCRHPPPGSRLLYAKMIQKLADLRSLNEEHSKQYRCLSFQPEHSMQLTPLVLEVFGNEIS
Outline: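 Competition binding to chick intestinal VDR: rising concentrations of competitor or unlabeled 125D incubated 4 h at 4 °C with a defined amount of [³H]125D. Bound ligand separated from free by hydroxyapatite. RCI computed with 125D defined as 100%.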

SMILES	RCI [1]	ED50 [2]	ED50 [3]	EC50 [4]	EC50 [5]	EC50 [6]	EC50 [7]	RCI [8]
C=C1/C(=C\C=C2/CCC[C@]3(C)[C@@H]([C@H](C)CCCC(C)(C)O)CC[C@@H]23)C[C@@H](O)C[C@@H]1O	100%	5.9 nM	inactive					
C=C1/C(=C\C=C2/CCC[C@]3(C)[C@@H](C(CCCC(C)(C)O)CCCC(C)(C)O)CC[C@@H]23)C[C@@H](O)C[C@@H]1O	2.5%	180 nM		0.34 nM	82 nM	1 nM	1.2 nM	38%
C=C1/C(=C\C=C2/CCC[C@]3(C)[C@@H]([C@@H](C)CCCC(C)(C)O)CC[C@@H]23)C[C@@H](O)C[C@@H]1O	2.6%	0.13 nM						147%
